Assay results: ChEMBL document CHEMBL1782022, “Potent macrocyclic inhibitors of insulin-regulated aminopeptidase (IRAP) by olefin ring-closing metathesis” (J Med Chem, 2011)

Tests used:
[1] = biological target: Aminopeptidase N (Homo sapiens, UniProt P15144); assay: Inhibition of catalytic activity of recombinant human AP-N transfected in human HEK-293 cells assessed as cleavage of substrate L-leucine-p-nitroanilide to L-leucine and p-nitroaniline measured every 5 mins for 10 to 50 mins by spectrophotometric analysis; format: cell-based, HEK293
[2] = Displacement of [3H]AL-11 from IRAP of CHO-K1 cell membrane after 30 mins by scintillation counting in presence of 30 mM EDTA and 600 uM 1,10-Phenantrone; format: cell membranes, Cricetulus griseus
Outline: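 CHO-K1 membranes with endogenous IRAP (4 × 10⁵ cells) in 50 mM Tris-HCl pH 7.4 buffer were preincubated 40 min at 37 °C with compound (10⁻⁹–10⁻⁵ M final) without chelators. [³H]AL-11 (3 nM final) was then added with EDTA/1,10-Phe (final 5 mM/100 μM) for 30 min at 37 °C. Unlabeled Ang IV defined nonspecific binding. Bound radioactivity was collected on BSA-soaked GF/B filters and β-counted. Runs were ≥2× in duplicate. IC50 came from nonlinear regression and Ki from Cheng–Prusoff using the [³H]AL-11 KD.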

[3] = Displacement of [3H]AL-11 from IRAP of CHO-K1 cell membrane preincubated for 40 mins in presence of 30 mM EDTA and 600 uM 1,10-Phenantrone after 30 mins by scintillation counting; format: cell membranes, Cricetulus griseus
Outline: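 Chelators EDTA (5 mM final) and 1,10-phenanthroline (100 μM final) were present both in the 40 min, 37 °C preincubation of CHO-K1 membranes (4 × 10⁵ cells, 50 mM Tris-HCl pH 7.4) with compound (10⁻⁹–10⁻⁵ M) and during the binding step. Binding was 30 min at 37 °C with 3 nM [³H]AL-11, with unlabeled Ang IV for nonspecific binding. Read-out was GF/B filtration and β-counting, ≥2 experiments in duplicate. IC50 came from nonlinear regression and Ki via Cheng–Prusoff.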

Sequence of Aminopeptidase N (P15144 whole entry): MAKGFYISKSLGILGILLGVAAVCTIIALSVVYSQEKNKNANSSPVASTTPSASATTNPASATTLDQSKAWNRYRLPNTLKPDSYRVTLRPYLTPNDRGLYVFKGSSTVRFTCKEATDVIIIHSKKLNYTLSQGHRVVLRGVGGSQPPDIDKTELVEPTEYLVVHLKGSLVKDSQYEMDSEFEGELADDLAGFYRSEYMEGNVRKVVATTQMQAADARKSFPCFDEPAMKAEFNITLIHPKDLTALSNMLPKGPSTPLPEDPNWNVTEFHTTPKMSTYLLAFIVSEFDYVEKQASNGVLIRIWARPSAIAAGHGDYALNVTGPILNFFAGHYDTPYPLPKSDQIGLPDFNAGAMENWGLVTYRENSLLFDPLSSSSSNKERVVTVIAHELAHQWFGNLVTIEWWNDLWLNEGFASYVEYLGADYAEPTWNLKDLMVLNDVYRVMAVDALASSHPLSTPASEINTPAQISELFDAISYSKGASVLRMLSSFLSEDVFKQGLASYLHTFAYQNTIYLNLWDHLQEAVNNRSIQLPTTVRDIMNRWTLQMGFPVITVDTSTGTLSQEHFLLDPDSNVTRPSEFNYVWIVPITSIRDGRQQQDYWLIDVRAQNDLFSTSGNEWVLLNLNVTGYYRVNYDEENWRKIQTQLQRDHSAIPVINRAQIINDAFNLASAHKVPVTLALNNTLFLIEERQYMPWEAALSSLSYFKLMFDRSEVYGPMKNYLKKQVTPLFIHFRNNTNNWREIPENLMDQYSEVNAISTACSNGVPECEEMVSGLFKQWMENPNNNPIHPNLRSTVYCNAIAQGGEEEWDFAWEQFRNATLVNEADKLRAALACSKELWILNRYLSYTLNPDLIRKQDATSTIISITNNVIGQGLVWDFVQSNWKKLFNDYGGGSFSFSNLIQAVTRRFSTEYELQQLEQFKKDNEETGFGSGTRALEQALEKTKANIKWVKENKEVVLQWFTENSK

Ki [1] | Compound | Ki [2] | Ki [3]
> 100 µM | CN1C(=O)[C@@H](N)CCCC/C=C\C[C@@H](C(=O)NCc2ccccc2)NC(=O)[C@@H]1Cc1ccc(O)cc1 |  | 
 | N[C@H]1CCCC/C=C/C[C@@H](C(=O)NCc2ccccc2CC(=O)O)NC(=O)[C@H](Cc2ccc(O)cc2)NC1=O | 0.0468 µM | 0.133 µM
 | N[C@H]1CCCCCCC[C@@H](C(=O)NCc2ccccc2CC(=O)O)NC(=O)[C@H](Cc2ccc(O)cc2)NC1=O | 0.0125 µM | 0.517 µM
 | N[C@H]1CCCCCC[C@@H](C(=O)NCc2ccccc2CC(=O)O)NC(=O)[C@H](Cc2ccc(O)cc2)NC1=O | 0.0289 µM | 0.631 µM
 | N[C@H]1CC/C=C/CC[C@@H](C(=O)NCc2ccccc2CC(=O)O)NC(=O)[C@H](Cc2ccc(O)cc2)NC1=O | 0.0368 µM | 0.45 µM
 | N[C@H]1CC/C=C\CC[C@@H](C(=O)NCc2ccccc2CC(=O)O)NC(=O)[C@H](Cc2ccc(O)cc2)NC1=O | 0.0248 µM | 0.568 µM
 | N[C@H]1CC/C=C/CC[C@@H](C(=O)NCc2ccccc2CC(=O)O)NC(=O)C[C@H](Cc2ccc(O)cc2)NC1=O | 0.0098 µM | 0.0742 µM
 | N[C@H]1CC/C=C/CC[C@@H](C(=O)NCc2ccccc2)NC(=O)[C@H](Cc2ccccc2)NC1=O | 0.719 µM | 3.52 µM
 | N[C@H]1CC/C=C\CC[C@@H](C(=O)NCc2ccccc2)NC(=O)[C@H](Cc2ccccc2)NC1=O | 0.287 µM | 3.47 µM
> 100 µM | CN1C(=O)[C@@H](N)CCCC/C=C/C[C@@H](C(=O)NCc2ccccc2)NC(=O)[C@@H]1Cc1ccc(O)cc1 |  | 
> 100 µM | CN1C(=O)[C@@H](N)CCC/C=C/CC[C@@H](C(=O)NCc2ccccc2)NC(=O)[C@@H]1Cc1ccc(O)cc1 |  | 
> 100 µM | CN1C(=O)[C@@H](N)CCC/C=C\CC[C@@H](C(=O)NCc2ccccc2)NC(=O)[C@@H]1Cc1ccc(O)cc1 |  | 
